Data on 25 compounds can be found in ChEMBL document CHEMBL1123482, “Synthesis and dopaminergic activity of some halogenated mono- and dihydroxylated 2-aminotetralins” (1986).

Assay [1] addresses D(1A) dopamine receptor (Rattus norvegicus) (UniProt P18901). Nature of the assay: Affinity for Dopamine receptor D1 binding sites was evaluated in a test involving displacement of [3H]- fenoldopam in rat striatum. The assay is classed as tissue-based. In general terms: In a radioligand displacement assay an active substance lowers the binding of a labelled ligand.
The target is the same in assay [2]. Nature of the assay: Stimulation of dopamine-sensitive rat caudate adenylate cyclase or antagonism of dopamine stimulus as measure of D1 efficacy; No stimulation. The assay is classed as functional.
Assay [3] concerns the target D(2) dopamine receptor (Bos taurus) (UniProt P20288). Kind of assay: Affinity for Dopamine receptor D2 was evaluated from the ability to displace [3H]spiroperidol from homogenized bovine pituitary. The method, boiled down:
(§1)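 Bovine anterior pituitary homogenate with [3H]spiroperidol ~0.25 nM. Screened at 10^-5 and 10^-7 M; where displacement was 50% or more, IC50 was determined. KBind = IC50/(1 + L/KD), spiroperidol KD 0.3 nM.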

For assay [4], the species on record is Oryctolagus cuniculus. Kind of assay: The D2 efficacy was evaluated in isolated perfused rabbit ear artery test; No response at 1 uM. The assay is classed as functional. The method, boiled down:
(§2)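 Isolated perfused rabbit ear artery given brief intermittent nerve stimulation; concentration-dependent inhibition of the constrictor response measured. EC50 is the concentration giving 50% inhibition of constriction. Antagonist KB values for (S)-sulpiride determined by the Furchgott method, in nM.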

Assay [5] deals with D(1A) dopamine receptor (Rattus norvegicus) (UniProt P18901). Nature of the assay: The ability of a compound to stimulate dopamine-sensitive rat caudate adenylate cyclase or to antagonise the stimulant of dopamine was used as measure of D1 efficacy. The assay is classed as functional.
The target of assay [6] is D(2) dopamine receptor (Bos taurus) (UniProt P20288). Kind of assay: Affinity for Dopamine receptor D2 was evaluated from the ability to displace [3H]spiroperidol from homogenized bovine uM. Particulars: concentration not given here. The method, boiled down: as §1
The species entered for assay [7] is Oryctolagus cuniculus. Kind of assay: The D2 efficacy was evaluated in isolated perfused rabbit ear artery test. Particulars: read-out: ED50 (the source's name). The assay is classed as functional. The essentials: as §2

The source made the active and inactive calls. The calls are words filed in the database; no cut-off is given here. Where only a bound is given, the exact number is not on record here.

Sequence of D(2) dopamine receptor (Bos taurus) (P20288 whole entry, the tested form may be a part): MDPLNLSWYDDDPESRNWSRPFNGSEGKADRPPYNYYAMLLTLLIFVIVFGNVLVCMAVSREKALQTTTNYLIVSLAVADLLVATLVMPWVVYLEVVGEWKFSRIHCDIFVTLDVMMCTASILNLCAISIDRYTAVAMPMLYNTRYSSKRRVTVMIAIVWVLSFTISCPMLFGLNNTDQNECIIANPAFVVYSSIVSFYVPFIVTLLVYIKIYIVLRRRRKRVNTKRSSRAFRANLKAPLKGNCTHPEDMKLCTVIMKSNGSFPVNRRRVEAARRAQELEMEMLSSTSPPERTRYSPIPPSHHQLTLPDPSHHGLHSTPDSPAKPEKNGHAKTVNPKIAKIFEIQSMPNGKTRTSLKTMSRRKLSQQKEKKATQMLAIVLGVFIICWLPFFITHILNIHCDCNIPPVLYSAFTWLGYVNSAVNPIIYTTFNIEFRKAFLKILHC
Sequence of D(1A) dopamine receptor (Rattus norvegicus) (P18901 whole entry): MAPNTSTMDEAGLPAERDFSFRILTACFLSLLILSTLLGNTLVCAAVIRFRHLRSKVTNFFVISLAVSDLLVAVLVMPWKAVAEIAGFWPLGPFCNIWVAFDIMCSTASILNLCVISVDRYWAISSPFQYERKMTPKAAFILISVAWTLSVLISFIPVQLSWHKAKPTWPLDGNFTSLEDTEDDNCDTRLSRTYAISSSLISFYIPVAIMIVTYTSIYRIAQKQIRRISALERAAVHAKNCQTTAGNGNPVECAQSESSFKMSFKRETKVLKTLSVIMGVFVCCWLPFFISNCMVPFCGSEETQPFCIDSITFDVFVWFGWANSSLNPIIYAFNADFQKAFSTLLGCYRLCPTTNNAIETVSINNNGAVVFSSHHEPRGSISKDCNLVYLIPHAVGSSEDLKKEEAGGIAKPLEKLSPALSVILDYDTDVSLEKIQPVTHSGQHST

With `CN(C)C1CCc2cc(O)c(Cl)cc2C1` (stereo not drawn), the K Bind in assay [1] stood at 2.3 µM; in assay [3], 0.09 µM. In assay [2], the ED50 entry was “inactive”.

As for `NC1CCc2c(cc(O)c(O)c2Cl)C1` (stereo not drawn), the K Bind in assay [1] came out at 0.84 µM; in assay [3], 0.47 µM. Besides, the ED50 result in assay [2] is “inactive”.

Regarding `CCCN(CCC)CC1CCc2cc(F)c(O)cc2C1` (stereo not drawn), the K Bind is more than 50 µM in assay [1] and 14.1 µM in assay [3].

For the compound `NC1CCc2cc(O)c(Cl)cc2C1` (stereo not drawn), the K Bind in assay [1] amounted to 1.97 µM; in assay [3], 4.47 µM. Further, the ED50 result in assay [2] was “inactive”.

Consider `CN(C)C1CCc2cc(F)c(O)cc2C1` (stereo not drawn), for which the K Bind was found to be 0.76 µM in assay [1] and 0.47 µM in assay [3].

With `NC1CCc2cc(Cl)c(O)cc2C1` (stereo not drawn), the ED50 result (in the assay filed under Oryctolagus cuniculus [4]; in assay [2]) was “inactive” each time. In addition, the K Bind stood at 1.44 µM in assay [1] and 1.05 µM in assay [3].

For the compound `CCCN(CCc1ccc(O)cc1)C1CCc2cc(O)c(O)c(Cl)c2C1` (stereo not drawn), the K Bind in assay [1] was found to be 0.27 µM; in assay [3] it was 0.033 µM.

On to `CCCN(CCC)C1CCc2cc(Cl)c(O)c(Cl)c2C1` (stereo not drawn), for which the results for the K Bind in assay [1] and in assay [3] were more than 10 µM and 10.4 µM, respectively. Moreover, the ED50 entry in assay [2] is “inactive”.

Turning to `NC1CCc2c(cc(O)c(O)c2F)C1` (stereo not drawn), the K Bind in assay [1] amounted to 0.074 µM; in assay [3] it was 0.52 µM. In addition, the ED50 in assay [5] came to 1.6 µM.

As to `CN(C)C1CCc2cc(Cl)c(O)cc2C1` (stereo not drawn), the K Bind in assay [1] came to 2.63 µM; in assay [3] it was 1.55 µM. Further, the ED50 result in assay [2] is “inactive”.

With `NC1CCc2c(ccc(O)c2Cl)C1` (stereo not drawn), the results for the K Bind in assay [1] and in assay [3] were more than 10 µM and 11.6 µM, respectively.

Consider `CN(C)C1CCc2c(ccc(O)c2Cl)C1` (stereo not drawn), for which the K Bind in assay [1] stood at 5.95 µM; in assay [3] it was 3.5 µM.

On to `Oc1ccc(CCNC2CCc3cc(O)c(O)c(Cl)c3C2)cc1` (stereo not drawn), for which the K Bind in assay [1] came out at 0.145 µM; in assay [3], 0.41 µM.

Take `NC1CCc2cc(O)c(O)c(F)c2C1` (stereo not drawn): the K Bind in assay [1] turned out to be 0.062 µM; in assay [3], 1.27 µM. Also, the ED50 in assay [5] is 2.2 µM.

On to `NC1CCc2cc(F)c(O)cc2C1` (stereo not drawn), for which the K Bind was found to be 0.37 µM in assay [1] and 0.66 µM in assay [3].

For the compound `NC1CCc2cc(Cl)c(O)c(Cl)c2C1` (stereo not drawn), the inhibition (commonly the relative decrease from the control value, in per cent) in assay [6] was 30%. Further, the K Bind in assay [1] came out at 2.97 µM.

In the case of `CN(C)C1CCc2cc(Cl)c(O)c(Cl)c2C1` (stereo not drawn), the inhibition in assay [6] stood at 29%. In assay [1], the K Bind was more than 20 µM.

As for `CCCN(CCC)C1CCc2cc(Cl)c(O)cc2C1` (stereo not drawn), the K Bind in assay [1] turned out to be 4.71 µM; in assay [3] it was 1.63 µM. Moreover, in assay [2], the ED50 entry is “inactive”.

`CCCN(CCC)C1CCc2cc(O)c(Cl)cc2C1` (stereo not drawn): the K Bind in assay [1] is 8.23 µM; in assay [3] it was 0.9 µM. The ED50 result in assay [2] is “inactive”.

In assay [5], `NCCc1ccc(O)c(O)c1` showed an ED50 of 3.5 µM.

In the case of `CCCN(CCC)C1CCc2cc(O)c(O)c(Cl)c2C1` (stereo not drawn), the K Bind in assay [1] was found to be 0.62 µM; in assay [3], 0.24 µM.

With `NC1CCc2cc(O)c(O)c(Cl)c2C1` (stereo not drawn), in the assay listed under Oryctolagus cuniculus [7], the EC50 is 536 µM. Moreover, the K Bind in assay [1] is 0.043 µM; in assay [3], 3.16 µM. This compound also had an ED50 in assay [5] of 1.4 µM.

Take `NC1CCc2cc(O)c(O)cc2C1` (stereo not drawn): the K Bind worked out at 0.07 µM in assay [1] and 0.21 µM in assay [3]. In addition, the ED50 in assay [5] turned out to be 2.7 µM.

For `CCCN(CCC)C1CCc2cc(F)c(O)cc2C1` (stereo not drawn), the K Bind came out at 1.74 µM in assay [1] and 0.43 µM in assay [3].

For the compound `CCCN(CCC)C1CCc2c(ccc(O)c2Cl)C1` (stereo not drawn), the figures for the K Bind in assay [1] and in assay [3] were 2.25 µM and 0.85 µM, respectively.
